Drawing on ChEMBL document CHEMBL1156229, “Pharmacophore development and application toward the identification of novel, small-molecule autotaxin inhibitors” (J Med Chem, 2010), this text covers inhibition for 45 compounds.

SMILES strings stand for the structures.

This test has as its target Autotaxin (Homo sapiens, UniProt Q13822). Description: Inhibition of human recombinant C-terminal FLAG-tagged autotaxin expressed in baculovirus-infected Sf9 cells assessed as FS-3 hydrolysis at 10 uM relative to control. The method in brief: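 Single-dose screen: inhibitor 10 μM final, purified recombinant human ATX 8.3 nM, FS-3 1 μM, fatty acid free BSA 30 μM in Tris pH 8 buffer (1 mM MgCl2, 1 mM CaCl2, 3 mM KCl, 140 mM NaCl), 37 °C. Fluorescence (ex 485/em 538) read every 2 min; percent activity vs vehicle after no-ATX subtraction at 1 h; mean ± SD of three wells.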
In the case of `O=S(=O)(O)c1ccc(/N=N/Nc2ccc(S(=O)(=O)O)cc2)cc1`, the inhibition is 1%.
In the case of `Nc1ccc(C(=O)Nc2ccc(C(=O)Nc3ccc4cc(S(=O)(=O)O)cc(S(=O)(=O)O)c4c3)cc2)cc1`, the inhibition came to 5%.
The figure for `Nc1cc(N)c(/N=N/c2cccc3c(S(=O)(=O)O)cccc23)cc1/N=N/c1cc([N+](=O)[O-])ccc1O` is 19%; for `Nc1ccc(C(=O)Nc2ccc(C(=O)Nc3ccc(/C=C/c4ccc(NC(=O)c5ccc(N)cc5)cc4S(=O)(=O)O)c(S(=O)(=O)O)c3)cc2)cc1` it is 0%.
With `Cc1ccc(Nc2cccc3c2C(=O)c2cccc(Nc4ccc(C)c(S(=O)(=O)O)c4)c2C3=O)cc1S(=O)(=O)O`, the inhibition turned out to be 4%.
For the compound `Cc1cc(C)c(/N=N/c2cc(C)c(/N=N/c3c(S(=O)(=O)O)cc4cc(Nc5ccccc5)ccc4c3O)cc2C)c(S(=O)(=O)O)c1`, the inhibition came out at 27%.
Regarding `Cc1cc(C(O)(c2ccc(Nc3ccccc3)cc2)c2ccc(Nc3ccc(S(=O)(=O)O)cc3)cc2)ccc1N` (stereo not given), the inhibition was found to be 65%.
As to `O=S(=O)(O)c1ccccc1/C=N/NC(=S)N/N=C/c1ccccc1S(=O)(=O)O`, the inhibition worked out at 1%.
In the case of `O=C(Nc1ccc2cc(S(=O)(=O)O)cc(O)c2c1)Nc1ccc2cc(S(=O)(=O)O)cc(O)c2c1`, the inhibition is -6%.
With `O=C(Nc1cc(O)ccc1Oc1cc(O)c(O)cc1S(=O)(=O)O)Nc1cc(O)ccc1Oc1cc(O)c(O)cc1S(=O)(=O)O`, the inhibition was 0%.
The figure for `O=C1/C(=C2\Nc3ccc(S(=O)(=O)O)cc3C2=O)Nc2ccc(S(=O)(=O)O)cc21` is 12%.
Consider `Nc1ccc2c(O)c(/N=N/c3ccc(-c4ccc(/N=N/c5c(S(=O)(=O)O)cc6cc(S(=O)(=O)O)c(/N=N/c7cc(O)ccc7O)c(N)c6c5O)cc4)cc3)c(S(=O)(=O)O)cc2c1`, for which the inhibition came to 1%.
Consider `Cc1cc(C)c(S(=O)(=O)O)c(C)c1Nc1ccc(Nc2c(C)cc(C)c(S(=O)(=O)O)c2C)c2c1C(=O)c1ccccc1C2=O`, for which the inhibition amounted to 13%.
The figure for `O=C(Nc1ccc2c(O)cc(S(=O)(=O)O)cc2c1)Nc1ccc2c(O)c(/N=N/c3ccc4cc(S(=O)(=O)O)ccc4c3)c(S(=O)(=O)O)cc2c1` is 36%; for `O=C(CC(C(=O)O)S(=O)(=O)O)Nc1ccc(S(=O)(=O)c2ccc(NC(=O)CC(C(=O)O)S(=O)(=O)O)cc2)cc1` (stereo not given) it is 1%.
Take `Cc1cc(/N=N/c2ccc(/C=C/c3ccc(/N=N/c4cc(C)c(N)c(/N=N/c5ccc(S(=O)(=O)O)cc5)c4N)cc3S(=O)(=O)O)c(S(=O)(=O)O)c2)c(N)c(/N=N/c2ccc(S(=O)(=O)O)cc2)c1N`: the inhibition came out at 35%.
On to `CCOc1cc(-c2ccc(/N=N/c3c(S(=O)(=O)O)cc4ccc(N)cc4c3O)cc2)ccc1/N=N/c1c(S(=O)(=O)O)cc2ccc(N)cc2c1O`, for which the inhibition turned out to be 39%.
To `Cc1ccc(Nc2ccc(Nc3ccc(C)cc3S(=O)(=O)O)c3c2C(=O)c2ccccc2C3=O)c(S(=O)(=O)O)c1` belongs 8%; to `O=C(Nc1cccc(C(=O)Nc2ccc(S(=O)(=O)O)c3cc(S(=O)(=O)O)cc(S(=O)(=O)O)c23)c1)Nc1cccc(C(=O)Nc2cccc3c(S(=O)(=O)O)c(S(=O)(=O)O)cc(S(=O)(=O)O)c23)c1`, 27%; to `O=C(N/N=C/c1ccccc1S(=O)(=O)O)C(=O)N/N=C/c1ccccc1S(=O)(=O)O`, -2%.
For `Nc1ccc(NC(=O)c2ccc(C(=O)Nc3ccc4c(O)cc(S(=O)(=O)O)cc4c3)cc2)cc1`, the inhibition came to 20%.
To `O=C(O)c1ccccc1-c1c2cc/c(=N\c3ccccc3)cc-2oc2cc(Nc3ccc(S(=O)(=O)O)cc3)ccc12` belongs 27%; to `COc1ccc(/C=N/NC(=N)C(=N)N/N=C/c2ccc(OC)c(S(=O)(=O)O)c2)cc1S(=O)(=O)O`, 8%; to `O=C(Nc1ccc2c(O)cc(S(=O)(=O)O)cc2c1)c1ccc([N+](=O)[O-])cc1`, 12%.
The figure for `O=C(N/N=C/c1ccc(O)c(S(=O)(=O)O)c1)C(=O)N/N=C/c1ccc(O)c(S(=O)(=O)O)c1` is 5%; for `O=C(Nc1ccc(S(=O)(=O)c2ccc(NC(=O)Nc3ccc4cc(S(=O)(=O)O)ccc4c3)cc2)cc1)Nc1ccc2cc(S(=O)(=O)O)ccc2c1` it is 43%.
The figure for `O=C(Nc1ccc2cc(S(=O)(=O)O)ccc2c1)c1ccc([N+](=O)[O-])cc1` is -1%; for `O=C(Nc1ccc2cc(S(=O)(=O)O)cc(S(=O)(=O)O)c2c1)Nc1ccc2cc(S(=O)(=O)O)cc(S(=O)(=O)O)c2c1` it is 0%; for `O=C(Nc1ccc2c(O)cc(S(=O)(=O)O)cc2c1)Nc1ccc2c(O)cc(S(=O)(=O)O)cc2c1` it is 11%.
On to `CCCCc1ccc(Nc2ccc(Nc3ccc(CCCC)cc3S(=O)(=O)O)c3c2C(=O)c2ccccc2C3=O)c(S(=O)(=O)O)c1`, for which the inhibition is 8%.
Take `Nc1ccc2c(O)c(/N=N/c3ccc4c(O)cc(S(=O)(=O)O)cc4c3)c(S(=O)(=O)O)cc2c1`: the inhibition worked out at 30%.
`Nc1ccc2cc(S(=O)(=O)O)cc(O)c2c1/N=N/c1ccc(NC(=O)Nc2ccc(/N=N/c3c(N)ccc4cc(S(=O)(=O)O)cc(O)c34)c(S(=O)(=O)O)c2)cc1S(=O)(=O)O`: the inhibition was 22%.
For the compound `Nc1c(S(=O)(=O)O)cc(Nc2cccc(S(=O)(=O)/C=C/S(=O)(=O)O)c2)c2c1C(=O)c1ccccc1C2=O`, the inhibition was 43%.
As for `O=C(Nc1ccc2c(O)c(/N=N/c3ccccc3)c(S(=O)(=O)O)cc2c1)Nc1ccc2c(O)c(/N=N/c3ccccc3)c(S(=O)(=O)O)cc2c1`, the inhibition came to 23%.
For `Cc1ccc(C(=O)Nc2ccc(S(=O)(=O)[O-])c3cc(S(=O)(=O)O)cc(S(=O)(=O)[O-])c23)cc1NC(=O)c1cccc(NC(=O)Nc2cccc(C(=O)Nc3cc(C(=O)Nc4ccc(S(=O)(=O)O)c5cc(S(=O)(=O)O)cc(S(=O)(=O)O)c45)ccc3C)c2)c1.Cc1ccc(C)c2c1c(NCCCCCCNc1cc(C)[n+](C)c3c(C)ccc(C)c13)cc(C)[n+]2C`, the inhibition came out at 6%.
Regarding `NC(Cc1ccc(O)cc1)C(=O)NCCS(=O)(=O)O` (stereo not given), the inhibition was 1%.
With `COc1ccc(/C=N/NC(=O)N/N=C/c2ccc(OC)c(S(=O)(=O)O)c2)cc1S(=O)(=O)O`, the inhibition amounted to 2%.
`N=C(N/N=C/c1ccccc1S(=O)(=O)O)C(=N)N/N=C/c1ccccc1S(=O)(=O)O`: the inhibition stood at 5%.
As to `CC(=O)Nc1ccc(/N=N/c2c(S(=O)(=O)O)cc3cc(NC(=O)Nc4ccc5c(O)c(/N=N/c6ccccc6)c(S(=O)(=O)O)cc5c4)ccc3c2O)cc1`, the inhibition worked out at 17%.
To `O=S(=O)(O)c1ccc(O)c(/N=N/C=N/Nc2cc(S(=O)(=O)O)ccc2O)c1` belongs -1%.
Regarding `Cc1[nH]n(-c2cc(S(=O)(=O)O)ccc2O)c(=O)c1/N=N/c1c(NC(=O)c2ccc(N)cc2)ccc2cc(S(=O)(=O)O)ccc12`, the inhibition came to 49%.
With `O=C(N/N=C/c1ccccc1S(=O)(=O)O)N/N=C/c1ccccc1S(=O)(=O)O`, the inhibition was -5%.
As for `Nc1cccc(/N=N/c2c(S(=O)(=O)O)cc3cc(Nc4ccc5c(O)c(/N=N/c6cccc(N)c6)c(S(=O)(=O)O)cc5c4)ccc3c2O)c1`, the inhibition stood at 33%.
As for `O=C(Nc1cccc(C(=O)Nc2ccc3cc(S(=O)(=O)O)cc(S(=O)(=O)O)c3c2)c1)Nc1cccc(C(=O)Nc2ccc3cc(S(=O)(=O)O)cc(S(=O)(=O)O)c3c2)c1`, the inhibition is 29%.
For the compound `COc1cc(/N=N/c2c(C)cc(C)cc2S(=O)(=O)O)c(C)cc1/N=N/c1c(S(=O)(=O)O)cc2cc(Nc3ccccc3)ccc2c1O`, the inhibition amounted to 2%.

In general, inhibition refers to the drop in the measured response relative to a control, in per cent.
